≈ marks a conversion by molar mass, not a printed value.
Experiments:
[1] = molecular target: T1, Isocitrate lyase (Mycobacterium tuberculosis) (UniProt P9WKK7); experiment: Inhibition of Mycobacterium tuberculosis isocitrate lyase […]
T1 sequence (whole entry): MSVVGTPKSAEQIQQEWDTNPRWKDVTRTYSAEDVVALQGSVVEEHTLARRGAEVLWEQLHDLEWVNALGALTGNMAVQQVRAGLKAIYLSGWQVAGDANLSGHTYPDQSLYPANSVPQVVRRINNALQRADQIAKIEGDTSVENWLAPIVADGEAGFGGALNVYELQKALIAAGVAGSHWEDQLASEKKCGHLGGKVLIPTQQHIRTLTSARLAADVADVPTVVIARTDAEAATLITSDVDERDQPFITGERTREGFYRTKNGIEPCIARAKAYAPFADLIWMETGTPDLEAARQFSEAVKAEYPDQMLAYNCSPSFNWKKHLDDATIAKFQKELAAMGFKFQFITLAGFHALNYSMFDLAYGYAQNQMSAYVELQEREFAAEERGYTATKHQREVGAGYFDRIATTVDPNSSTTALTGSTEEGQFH
How it was run: (§1)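 Isocitrate lyase activity was measured at 37 °C as glyoxylate-phenylhydrazone formation from isocitrate with phenylhydrazine, MgCl2 and 2-mercaptoethanol in potassium phosphate buffer. After 10 min the mixture was diluted and absorbance read at 324 nm. Test compounds were added from a 10 mM solution; the 3-nitropropionic acid reference came from a 100 mM solution. % inhibition = (control − test)/control × 100.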

[2] = tested on: Mycobacterium tuberculosis; experiment: Antimycobacterial activity against Mycobacterium tuberculosis H37Ra assessed as inhibition of bacterial growth in log phase by agar dilution method; type: functional
How it was run: (§2)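 Log-phase MTB was tested by agar dilution on Middlebrook 7H11 with OADC, following NCCLS guidance. MIC was the lowest concentration giving complete growth inhibition, determined in triplicate.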

[3] = tested on: Mycobacterium tuberculosis; experiment: Antimycobacterial activity against Mycobacterium tuberculosis H37Ra by agar dilution method; type: functional; how it was run: as §2
[4] = tested on: Mycobacterium tuberculosis; experiment: Antimycobacterial activity against Mycobacterium tuberculosis H37Ra assessed as inhibition of bacterial growth in dormant phase; type: functional
How it was run: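 MTB grown in 7H9 with glycerol, OADC and Tween 80 at 37 °C with rolling to OD600 ~0.6, then washed and held in PBS 6 weeks at 37 °C. Starved cells (~1×10^7 in 1 mL PBS) were exposed to compounds in DMSO at various concentrations for 7 days with shaking. After washing, dilutions were plated on antibiotic-free 7H11 and counted after 4 weeks. MIC was complete growth inhibition, in triplicate.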

[5] = Cytotoxicity against human MT4 cells after 5 days by spectrophotometry; type: cell-based
How it was run: (§3)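 MT-4 cells were grown in RPMI-1640 DM with 10% heat-inactivated calf serum and gentamicin. HIV-1 IIIB (100 CCID50) or mock infection was run in parallel with compounds in triplicate, at 37 °C and 5% CO2 for 5 days. Viability was read by MTT spectrophotometry. EC50 was the 50% reduction in virus cytopathic effect; CC50 was the 50% loss of mock-infected cell viability.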

[6] = tested on: Human immunodeficiency virus 1; experiment: Antiviral activity against HIV1 3B infected in human MT4 cells assessed as protection against virus-induced cytopathogenicity after 5 days by microtiter plate analysis; type: functional, organism-based; details: Human immunodeficiency virus 1, 3B, MT4, 120 h; how it was run: as §3
[7] = molecular target: T1, Isocitrate lyase (Mycobacterium tuberculosis); experiment: Inhibition of Mycobacterium tuberculosis isocitrate lyase at 100 mM; how it was run: as §1
[8] = molecular target: Human immunodeficiency virus type 1 reverse transcriptase (Human immunodeficiency virus 1, UniProt Q72547); experiment: Inhibition of HIV1 reverse transcriptase
How it was run: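 The radiometric reaction used wild-type RT in 50 mM Tris-HCl pH 7.8 with DTT, glutathione, EDTA, KCl, MgCl2, BSA, Triton X-100, poly(rC)·oligo(dG) template/primer and [3H]dGTP. It ran 15 min at 37 °C, was stopped with carrier DNA, pyrophosphate and TCA, and held on ice 30 min.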

Row | Structure (SMILES) | inhibition [1] [%] | MIC [2] [µM] | MIC [3] [µM] | MIC [4] [µM] | CC50 at 120 h [5] [µM] | EC50 [6] [µM] | inhibition [7] [%] | IC50 [8] [µM]
1 | CONC(=S)N/N=C1\C(=O)N(CN2CCN(c3ccc(OC)cc3)CC2)c2ccc(C)cc21 | 23.3 | 0.16 (≈ 0.075 µg/mL) | 6.68 (≈ 3.13 µg/mL) | 9.74 (≈ 4.56 µg/mL) | 324 | 9.82 |  | 
2 | CCn1cc(C(=O)O)c(=O)c2cc(F)c(N3CCN(CN4C(=O)/C(=N\NC(=S)NOC)c5cc(F)ccc54)CC3)cc21 |  | 4.25 (≈ 2.55 µg/mL) | 0.67 (≈ 0.402 µg/mL) | 17 (≈ 10.2 µg/mL) | 144 | 10.5 |  | 
3 | CONC(=S)N/N=C1\C(=O)N(CN2CCN(c3c(F)cc4c(=O)c(C(=O)O)cn(C5CC5)c4c3OC)CC2C)c2ccc(C)cc21 (configuration not stated) |  | 0.31 (≈ 0.202 µg/mL) | 0.31 (≈ 0.202 µg/mL) | 17.8 (≈ 11.6 µg/mL) | 154 | 1.86 |  | 
4 | CONC(=S)N/N=C1\C(=O)N(CN2CCOCC2)c2ccc(F)cc21 | 15.9 | 3.37 (≈ 1.24 µg/mL) | 4.25 (≈ 1.56 µg/mL) | 13.5 (≈ 4.95 µg/mL) | 274 | 28.9 |  | 
5 | NNC(=O)c1ccncc1 [ISONIAZID] |  | 0.36 (≈ 0.0494 µg/mL) |  | 182 (≈ 25 µg/mL) |  |  |  | 
6 | O=C(O)c1cn(C2CC2)c2cc(N3CCN(CN4C(=O)/C(=N\NC(=S)NO)c5cc(F)ccc54)CC3)c(F)cc2c1=O |  | 3.27 (≈ 1.95 µg/mL) | 0.33 (≈ 0.197 µg/mL) | 13.1 (≈ 7.82 µg/mL) | 222 | 16.5 |  | 
7 | CO[C@H]1/C=C/O[C@@]2(C)Oc3c(C)c(O)c4c(O)c(c(/C=N/N5CCN(C)CC5)c(O)c4c3C2=O)NC(=O)/C(C)=C\C=C\[C@H](C)[C@H](O)[C@@H](C)[C@@H](O)[C@@H](C)[C@H](OC(C)=O)[C@@H]1C [RIFAMPIN] |  | 0.12 (≈ 0.0988 µg/mL) |  | 15.2 (≈ 12.5 µg/mL) |  |  |  | 
8 | CONC(=S)N/N=C1\C(=O)N(CN2CCN(c3cc4c(cc3F)c(=O)c(C(=O)O)cn4C3CC3)CC2)c2ccc(C)cc21 | 63.4 |  | 0.66 (≈ 0.401 µg/mL) |  | 232 | 9.22 |  | 
9 | O=C(O)CC[N+](=O)[O-] |  |  |  |  |  |  | 66 | 
10 | CONC(=S)N/N=C1\C(=O)N(CN2CCN(c3ccc(Cl)cc3)CC2)c2ccc(C)cc21 | 9.49 | 0.65 (≈ 0.307 µg/mL) | 3.3 (≈ 1.56 µg/mL) | 20.4 (≈ 9.64 µg/mL) | 300 | 1.69 |  | 11.5
11 | Cc1ccc2c(c1)/C(=N/NC(=S)NO)C(=O)N2CN1CCN(c2cc3c(cc2F)c(=O)c(C(=O)O)cn3C2CC2)CC1 |  |  | 0.67 (≈ 0.398 µg/mL) | 12.1 (≈ 7.19 µg/mL) | 304 | 20.9 |  | 
12 | CONC(=S)N/N=C1\C(=O)N(CN2CCN(c3ccc(Cl)cc3)CC2)c2ccc(Cl)cc21 | 6.38 | 6.82 (≈ 3.37 µg/mL) | 6.34 (≈ 3.13 µg/mL) | 27.3 (≈ 13.5 µg/mL) | 229 | 2.43 |  | 0.25
13 | CCN(CC)CN1C(=O)/C(=N\NC(=S)NOC)c2cc(C)ccc21 | 18.9 |  | 8.96 (≈ 3.13 µg/mL) |  | 573 | 53.3 |  | 
14 | CCn1cc(C(=O)O)c(=O)c2cc(F)c(N3CCN(CN4C(=O)/C(=N\NC(=S)NO)c5cc(C)ccc54)C(C)C3)c(F)c21 (configuration not stated) |  | 0.64 (≈ 0.393 µg/mL) | 0.65 (≈ 0.399 µg/mL) | 34.6 (≈ 21.2 µg/mL) | 244 | 11.7 |  | 
15 | CONC(=S)N/N=C1\C(=O)N(CN2CCN(c3ccc(Cl)cc3)CC2)c2ccc(F)cc21 | 28.4 | 0.67 (≈ 0.32 µg/mL) | 3.27 (≈ 1.56 µg/mL) | 42.1 (≈ 20.1 µg/mL) | 347 | 3.77 |  | 16.7
16 | CCn1cc(C(=O)O)c(=O)c2cc(F)c(N3CCN(CN4C(=O)/C(=N\NC(=S)NOC)c5cc(Cl)ccc54)CC3)cc21 |  | 0.63 (≈ 0.388 µg/mL) | 0.65 (≈ 0.4 µg/mL) | 19.6 (≈ 12.1 µg/mL) | 193 | 19.2 |  | 
17 | O=C1/C(=N\NC(=S)NO)c2cc(F)ccc2N1CN1CCN(c2ccc(Cl)cc2)CC1 | 18.5 |  | 3.37 (≈ 1.56 µg/mL) |  | 194 | 6.85 |  | 
18 | Cc1ccc2c(c1)/C(=N/NC(=S)NO)C(=O)N2CN1CCN(c2ccc(Cl)cc2)CC1 | 11 |  | 6.82 (≈ 3.13 µg/mL) |  | 335 | 6.1 |  | 23.4
19 | CCn1cc(C(=O)O)c(=O)c2cc(F)c(N3CCN(CN4C(=O)/C(=N\NC(=S)NO)c5cc(F)ccc54)C(C)C3)c(F)c21 (configuration not stated) |  | 0.65 (≈ 0.401 µg/mL) | 0.65 (≈ 0.401 µg/mL) | 36.9 (≈ 22.8 µg/mL) | 187 | 9.93 |  | 
20 | CCn1cc(C(=O)O)c(=O)c2cc(F)c(N3CCN(CN4C(=O)/C(=N\NC(=S)NOC)c5cc(Cl)ccc54)C(C)C3)c(F)c21 (configuration not stated) |  |  | 1.2 (≈ 0.778 µg/mL) |  | 180 | 9.26 |  | 
